NALP1 yeast inh – NALP1 inhibition; S. cerevisiae NALP1/ASC/caspase-1 growth, X-gal OD620, 72 h; inhibition, % at 10 µM; actives 0.61% (n = 280,000); AID 2071; in the data active = inhibition mostly above about 24%, no sharp cut-off; inactive = mostly below about 32%
NLRP3 yeast inh – blocks the NALP3 inflammasome reconstituted in yeast | AID 2825 | Yeast reconstituted NLRP3/ASC/caspase-1, beta-gal luminescence, 24 h | inhibition, % at 10 µM | actives 0.39% (n = 330,000);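 active = inhibition of 50% or more; inactive = inhibition below 50%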;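 also: plate controls were induced DMSO wells for no effect and uninduced yeast grown without galactose for full effect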
ALR H2O2 inh – blocks human ALR sulfhydryl oxidase activity; purified ALR, DTT oxidation, H2O2 HRP-luminol luminescence; inhibition, % (concentration not given with the values); actives 3.8% (n = 290,000); AID 485317;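 active = mean replicate inhibition above about 79%, with every replicate also reaching it, limit read from the data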
Target sequence (P55789 whole entry, looked up): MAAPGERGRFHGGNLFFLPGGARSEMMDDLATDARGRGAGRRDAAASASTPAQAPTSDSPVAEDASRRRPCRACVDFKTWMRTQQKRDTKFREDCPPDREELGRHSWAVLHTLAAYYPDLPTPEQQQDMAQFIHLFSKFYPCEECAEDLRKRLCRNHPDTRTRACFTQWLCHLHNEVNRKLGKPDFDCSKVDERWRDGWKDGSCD
UCH37 DUB inh – human UCH37 deubiquitinating enzyme inhibition | purified proteasome/UCH37, Ub-AMC cleavage fluorescence | inhibition, % (no concentration beside the values) | actives 0.33% (n = 330,000) | AID 588478;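 active = mean inhibition over replicate wells above about 20%, limit read from the data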;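 also: 0% = compound-free wells with enzyme and 100% = wells lacking proteasome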
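Signal – fluorescence, ex 355 nm, em 460 nm · System – Proteasome-bound UCH37 · Input – 0.15 nM proteasome as dispensed · Timing – 30 min preincubation with enzyme, 25 min cleavage at room temperature · Read-out basis – percent inhibition of cleavage signal versus uninhibited and no-proteasome wells · Medium – Tris-HCl pH 7.4 with ATP-MgCl2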
Calb FLC – C. albicans growth modulation with fluconazole. actives 0.57% (n = 300,000). C. albicans CaCi-2 + fluconazole, Alamar Blue growth, 48 h. growth inhibition, % (test concentration not listed);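 active = growth inhibition above about 58% in most replicates, limit read from the data, passing the limit was not always enough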;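 also: all wells also contain fluconazole at 8 µg/ml as a sub-toxic cotreatment; 0% = median of DMSO wells and 100% = median of geldanamycin control wells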
ATG4B inhibitor – inhibitors of human ATG4B cysteine protease; inhibition, % at 8.33 µM; ATG4B cleavage of LC3-PLA2, NBD-HPC fluorescence, 1 h; AID 504462; actives 0.51% (n = 340,000); Q9Y4P1; in the data active = inhibition above about 40%
Target sequence (Q9Y4P1 whole entry, looked up): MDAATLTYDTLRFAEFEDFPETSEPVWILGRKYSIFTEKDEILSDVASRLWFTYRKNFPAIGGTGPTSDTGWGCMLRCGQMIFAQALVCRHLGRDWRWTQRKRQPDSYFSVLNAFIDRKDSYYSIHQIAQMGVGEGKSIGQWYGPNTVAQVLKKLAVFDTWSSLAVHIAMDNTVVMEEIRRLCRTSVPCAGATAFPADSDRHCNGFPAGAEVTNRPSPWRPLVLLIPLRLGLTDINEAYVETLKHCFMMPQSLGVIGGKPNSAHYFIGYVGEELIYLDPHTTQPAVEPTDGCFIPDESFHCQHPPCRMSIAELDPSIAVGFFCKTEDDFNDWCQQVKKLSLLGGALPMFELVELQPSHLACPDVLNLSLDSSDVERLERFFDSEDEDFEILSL
NALP3 confirm – confirmation of NALP3 inhibitors in yeast; shares compounds with NLRP3 yeast inh; yeast expressing human NALP3, luminescence; inhibition, % at 10 µM; actives 81% (n = 1,300); AID 435006; in the data active = inhibition above about 48%
Casp1 ASC ctr – counter-screen for NALP3 inhibitors: yeast caspase-1-ASC; shares compounds with NLRP3 yeast inh; yeast expressing Caspase-1-ASC, luminescence counter screen; inhibition, % at 10 µM; actives 66% (n = 1,000); AID 488784
NALP3 yeast rt – retest-confirmed inhibitor of NALP3 in yeast; shares compounds with NLRP3 yeast inh; yeast expressing human NALP3, luminescence read-out; inhibition, % at 10 µM; actives 53% (n = 1,000); AID 488794
Numbers without * were called inactive; ? = inconclusive; · = not tested or not shown. Rows were chosen to be rich in hits. Some 4.8% of all compounds tested hit in one or more screens of this group. Rule as the data show it, unless noted: active = inhibition above about 50%; inactive = the rest.

SMILES	NALP1 yeast inh	NLRP3 yeast inh	ALR H2O2 inh	UCH37 DUB inh	Calb FLC	ATG4B inhibitor	NALP3 confirm	Casp1 ASC ctr	NALP3 yeast rt
O=C(CON=Cc1ccc(OC(F)F)cc1)NCc1ccc(F)cc1	·	·	·	0	·	·	·	·	·
O=c1c2ccccc2nc(-c2ccc(Cl)c(Cl)c2)n1O	-3	65*	4	·	50	3	42	26	33
Nc1nc2sc3c(c2c(=O)s1)CCCC3	3	71*	4	5	29	-10	83*	70*	80*
O=C(Nc1ccc2c(c1)OCCO2)c1cccc(Br)c1	12	52*	-10	1	-2	-3	73*	50*	51*
N/C(=N\OC(=O)c1ccccc1Cl)c1ccccn1	7	29	-2	3	-3	12	·	·	·
CC(C)Oc1ccc(C(=O)/C=C2/C(=O)Nc3ccccc32)cc1	-47	65*	·	0	8	2	76*	86*	64*
Cc1ccc(NC(=O)CCn2cccc2)cc1C	24	59*	1	3	1	-22	74*	43	39
CC1(C)Cc2ccccc2C(Nn2cnnc2)=N1	-6	-5	-4	1	-3	1	·	·	·
c1ccc2nc(-c3nc4ccccc4[nH]3)ccc2c1	14	53*	·	-16	-13	-3	67*	42	42
CC(C)COC(=O)c1cccc2c1-c1ccccc1C2=NO	·	·	·	2	·	·	·	·	·
O=[N+]([O-])c1ccc(NC(=S)NCCc2ccc(Cl)cc2)cc1	24	69*	-1	3	-22	-5	68*	93*	94*
CC(N=C1CC(C)(C)CC(=O)/C1=C(\O)CCCN1C(=O)c2ccccc2C1=O)C(=O)O (configuration not stated)	·	·	·	1	·	·	·	·	·
N#Cc1nc(COc2ccccc2)oc1N1CCCCC1	-3	62*	·	0	-16	4	70*	60*	48
Cn1nnnc1SCC(=O)N1CCc2ccccc2C1	2	20	-9	9	·	5	·	·	·
N#C/C(=C\c1cccc(Br)c1)C(=O)N1CCCCC1	26	60*	11	1	3	6	58*	68*	50*
NCCc1nnc(SCC(=O)c2ccc(Cl)cc2)o1	30	56*	32	0	-6	-5	71*	·	·
CC(=O)Nc1ccc(C=NNC(=O)c2cc(-c3ccco3)nc3ccccc23)cc1	·	·	·	-13	·	·	·	·	·
Cc1c(C=NNc2ccc([N+](=O)[O-])cn2)c2ccccc2n1Cc1ccccc1	·	·	·	9	·	·	·	·	·
CCN(CC)S(=O)(=O)c1cc(OC)c(Cl)cc1Cl	21	55*	-10	1	-1	-4	64*	53*	50*
Cc1nn(-c2c(Cl)cc(Cl)cc2Cl)c(=O)c2ccccc12	20	63*	2	3	-1	7	73*	59*	53*
C[C@@H](N)C(=O)NC[C@H]1CC[C@H](C(=O)N[C@@H](Cc2ccccc2)C(=O)O)CC1	16	62*	-4	·	2	-7	76*	58*	63*
C/C(N)=C(/C#N)C(=O)CSc1ccc2c(c1)OCCO2	-6	2	23	6	-4	2	·	·	·
Oc1c(Cl)cc(Cl)cc1C=Nc1nccs1	·	·	·	0	·	·	·	·	·
C[C@]12CCC3C(CC[C@H]4CC(O)CC[C@]34C)C1CC/C2=N/O (some centres not stated)	30	51*	0	·	-3	6	73*	71*	55*
O=S(=O)(NN=C/C=C/c1ccccc1)c1ccccc1	·	·	·	9	·	·	·	·	·
SMILES	NALP1 yeast inh	NLRP3 yeast inh	ALR H2O2 inh	UCH37 DUB inh	Calb FLC	ATG4B inhibitor	NALP3 confirm	Casp1 ASC ctr	NALP3 yeast rt
C=CCOc1ccc(/C=C/C(C)=N\O)cc1	19	59*	15	·	-14	-9	68*	60*	47
Cc1ccc(CNC(=O)C2CCC(=O)N2Cc2ccccc2Cl)cc1 (configuration not stated)	-5	27	·	4	-12	6	·	·	·
CC1(C(=O)OCc2cc(=O)n3cc(Br)ccc3n2)CC1(Cl)Cl (configuration not stated)	5	64*	5	-3	24	-7	72*	78*	64*
Cc1ccc(N2C(=O)[C@@H]3[C@H](C2=O)C2c4ccccc4C=CN2[C@@H]3C(=O)c2ccco2)cc1 (some centres not stated)	1	·	·	4	·	-4	·	·	·
O=C(Nc1cccc(S(=O)(=O)N2CCCC2)c1)c1ccc2ccccc2n1	15	-128	-21	4	-6	-4	-12	·	·
O=C1CCCCN1CCC(=O)N1CCCC(N2CCN(c3cccc(Cl)c3)CC2)C1 (configuration not stated)	-5	10	?	-1	0	6	·	·	·
COc1ccc(-n2c(SCC(=O)Nc3ccc(Cl)cc3)nc(O)c(Cc3ccccc3)c2=O)cc1	15	14	56	1	-2	-6	·	·	·
C=CC(C)(C)c1c2occc2c(O)c2ccc(=O)oc12	·	17	·	4	·	-20	·	·	·
CCCCc1cc(O)c(CCCC)c(O)c1	16	51*	44	7	-28	30	62*	34	50
COc1ccccc1NC(=O)C(=O)NN=Cc1ccc([N+](=O)[O-])s1	·	·	·	2	·	·	·	·	·
CC(=O)c1ccc(N2CCN(CC(=O)N(CC(C)C)c3c(N)n(CC(C)C)c(=O)[nH]c3=O)CC2)cc1	0	15	·	3	?	2	·	·	·
O[C@@H]1[C@@H](O)C=C2CCN3Cc4cc5c(cc4[C@H]1C23)OCO5 (some centres not stated)	·	64*	13	1	·	2	79*	60*	58*
Cc1cc(Cl)c(S(=O)(=O)NC2CCCCC2)cc1OCC(=O)Nc1nncs1	4	50*	·	1	-3	-1	50*	36	30
O=C(NN=C1CCCC1)c1sc2ccccc2c1Cl	-5	10	42	2	2	0	·	·	·
Cc1ccc(NC(=S)NN=Cc2ccc([N+](=O)[O-])s2)cc1	·	·	·	8	·	·	·	·	·
COc1cc(NC(=O)COC(=O)CON=C(C)c2ccc3c(c2)OCO3)cc(OC)c1OC	·	·	·	5	·	·	·	·	·
COc1ccccc1-c1noc2ncnc(Nc3cccc(C)c3)c12	14	64*	10	0	25	-11	71*	60*	40
COC(=O)NN=C(C)c1ccc(C)c([N+](=O)[O-])c1	·	·	·	7	·	·	·	·	·
C[C@H](CCC(=O)O)[C@H]1CC[C@H]2[C@@H]3CC[C@@H]4C[C@H](O)CC[C@]4(C)[C@H]3CC[C@]12C	·	72*	-1	5	·	3	78*	78*	61*

Bioassay records deposited in PubChem BioAssay by several laboratories.
